From PMC8851253 (Heliyon, 2022)

Experiments:
[1] = In vitro cytotoxic activity, MTT assay; format: cell-based, human; details: human, U-937 cells, Cytotoxicity LC50, U-937 cells, MTT, ±SD (n = 3)
Outline: (§1)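 Human U-937 macrophages in RPMI 1640/10% FBS are exposed to test compound from 200 to 0.19 µg/mL. MTT formazan is read as OD at 570 nm, with untreated cells as the viability control. Triplicate. LC50 comes from Probit linear regression of dose-response. Classes: LC50 <100 µM potentially cytotoxic, 100–<200 µM mildly cytotoxic, ≥200 µM noncytotoxic.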

[2] = system: intracellular amastigotes of L. panamensis; test: Anti-leishmanial activity, GFP flow cytometry in infected U-937 cells; format: cell-based, Leishmania panamensis; details: for EC50: Leishmania panamensis, U-937, 72 h, read-out: Anti-leishmanial EC50; for SI (anti-leishmanial): Selectivity index = LC50 (U-937)/EC50 (L. panamensis); for Anti-leishmanial activity class: L. panamensis
Outline: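 L. panamensis GFP strain MHOM/CO/87/UA140 stationary promastigotes infect PMA-treated U-937 cells (3×10^5 cells/mL) at 15:1, 3 h at 34 °C, 5% CO2, then washed. At 24 h, test compound (50.0, 12.5, 3.1, 0.8 µg/mL) is added for 72 h at 37 °C. Flow cytometry at 488/525 nm over 10,000 events gives MFI, corrected with uninfected cells. Amphotericin B is the control. Triplicate, two experiments. SI = U-937 LC50/EC50.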

[3] = system: intracellular amastigotes of T. cruzi (Tulahuen strain); format: cell-based, Trypanosoma cruzi; details: for SI (anti-trypanosomal): Selectivity index = LC50 (U-937)/EC50 (T. cruzi); for EC50: Trypanosoma cruzi, TULAHUEN, U-937, 72 h, read-out: Anti-trypanosomal EC50
Outline: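 T. cruzi Tulahuen (β-galactosidase-transfected) epimastigotes are grown 10 days at 26 °C. U-937 cells (2.5×10^4/100 µL, 0.16 µM PMA) are infected at 5:1 for 24 h at 37 °C, 5% CO2, RPMI/10% FBS, then washed. Six serial compound dilutions run for 72 h. CPRG 100 µM plus 0.1% NP-40 for 4 h, dark, then OD 570 nm, blank-subtracted. Benznidazole is the control. Triplicate, ≥2 experiments. SI = U-937 LC50/EC50.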

[4] = system: P. falciparum (3D7 strain); test: Anti-plasmodial activity, pLDH assay; format: cell-based, Plasmodium falciparum; details: for EC50: Plasmodium falciparum, 3D7, 72 h, read-out: Anti-plasmodial EC50; for SI (anti-plasmodial): Selectivity index = LC50 (U-937)/EC50 (P. falciparum)
Outline: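 Asynchronous P. falciparum 3D7 at 0.5% parasitemia, 1% hematocrit in RPMI-1640/1% Albumax II is exposed to test compound at 100, 25, 3.125 and 0.78 µg/mL. Incubation is 72 h at 37 °C under 90% N2/5% CO2/5% O2. Freeze-thawed lysate goes into Malstat (pH 9.0) plus NBT/PES for 1 h in the dark. pLDH is read at 650 nm, blank-subtracted. Chloroquine is the control. SI = U-937 LC50/EC50.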

U-937 cells = test: In vitro cytotoxic activity, MTT assay; format: cell-based, human; details: for Degree of cytotoxicity: class by LC50 scale of b21
Outline: as §1

O=C(/C=C/c1ccc2c(c1)OCO2)c1cc2ccccc2oc1=O [Compound A13, 3-[(2E)-3-(1,3-benzodioxol-5-yl)prop-2-enoyl]-2H-chromen-2-one]
CC50 [1]: 38 ± 3.4 µM
EC50 [2]: > 20 µM
SI (anti-leishmanial) [2]: <1.90
SI (anti-trypanosomal) [3]: 0.30
EC50 [3]: 129 ± 11 µM
EC50 [4]: 15.2 ± 1.1 µM

O=C(/C=C/c1ccc(O)cc1)c1cc2ccccc2oc1=O [Compound A6, 3-[(2E)-3-(4-hydroxyphenyl)prop-2-enoyl]-2H-chromen-2-one]
CC50 [1]: 7.5 ± 0.4 µM
EC50 [2]: 8.2 ± 4 µM
SI (anti-leishmanial) [2]: 0.91
SI (anti-trypanosomal) [3]: 0.17
EC50 [3]: 43.2 ± 6.4 µM
EC50 [4]: 16.6 ± 0.9 µM
SI (anti-plasmodial) [4]: 0.45

O=C(/C=C/c1ccccc1)c1ccccc1 [Chalcone, reference compound]
CC50 [1]: 27.9 ± 0.5 µM
EC50 [2]: 15 ± 1.44 µM
SI (anti-leishmanial) [2]: 1.86
SI (anti-trypanosomal) [3]: 0.28
EC50 [3]: 99.9 ± 39 µM
EC50 [4]: 769 ± 72 µM
SI (anti-plasmodial) [4]: 0.04

C[C@@H]1[C@H](O)[C@@H](C)/C=C/C=C/C=C/C=C/C=C/C=C/C=C/[C@H](O[C@@H]2O[C@H](C)[C@@H](O)[C@H](N)[C@@H]2O)C[C@@H]2O[C@](O)(C[C@@H](O)C[C@@H](O)[C@H](O)CC[C@@H](O)C[C@@H](O)CC(=O)O[C@H]1C)C[C@H](O)[C@H]2C(=O)O [Amphotericin B, reference compound]
CC50 [1]: 32.6 ± 4 µM
EC50 [2]: 0.3 ± 0.1 µM
SI (anti-leishmanial) [2]: 108.67

CCOc1cc(/C=C/C(=O)c2cc3ccccc3oc2=O)ccc1O [Compound A12, 3-[(2E)-3-(3-ethoxy-4-hydroxyphenyl)prop-2-enoyl]-2H-chromen-2-one]
CC50 [1]: 8.5 ± 1.6 µM
EC50 [2]: 6.6 ± 1.3 µM
SI (anti-leishmanial) [2]: 1.29
SI (anti-trypanosomal) [3]: 0.21
EC50 [3]: 41.2 ± 1.1 µM
EC50 [4]: 15 ± 0.5 µM
SI (anti-plasmodial) [4]: 0.57

O=C(Cn1ccnc1[N+](=O)[O-])NCc1ccccc1 [Benznidazole, reference compound]
CC50 [1]: > 200 µM
SI (anti-trypanosomal) [3]: >13.83
EC50 [3]: 14.5 ± 0.1 µM

COc1cccc(/C=C/C(=O)c2cc3ccccc3oc2=O)c1 [Compound A2, 3-[(2E)-3-(3-methoxyphenyl)prop-2-enoyl]-2H-chromen-2-one]
CC50 [1]: 5.8 ± 0.1 µM
EC50 [2]: 2.5 ± 0.2 µM
SI (anti-leishmanial) [2]: 2.31
SI (anti-trypanosomal) [3]: 0.20
EC50 [3]: 28.4 ± 5.7 µM
EC50 [4]: 23.3 ± 1.5 µM
SI (anti-plasmodial) [4]: 0.25

O=C(/C=C/c1ccc([N+](=O)[O-])cc1)c1cc2ccccc2oc1=O [Compound A8, 3-[(2E)-3-(4-nitrophenyl)prop-2-enoyl]-2H-chromen-2-one]
EC50 [2]: 197 ± 76.9 µM
SI (anti-leishmanial) [2]: 3.05
SI (anti-trypanosomal) [3]: 1.91
EC50 [3]: 314 ± 19.9 µM
EC50 [4]: 18.4 ± 1 µM

O=C(/C=C/c1ccc(Cl)cc1)c1cc2ccccc2oc1=O [Compound A9, 3-[(2E)-3-(4-chlorophenyl)prop-2-enoyl]-2H-chromen-2-one]
CC50 [1]: 43.4 ± 3.9 µM
EC50 [2]: 59.1 ± 12.7 µM
SI (anti-leishmanial) [2]: 0.73
SI (anti-trypanosomal) [3]: 0.83
EC50 [3]: 52.1 ± 3.3 µM
EC50 [4]: 18.9 ± 1.5 µM

O=C(/C=C/c1cccc(O)c1)c1cc2ccccc2oc1=O [Compound A5, 3-[(2E)-3-(3-hydroxyphenyl)prop-2-enoyl]-2H-chromen-2-one]
CC50 [1]: 5.9 ± 0.2 µM
EC50 [2]: 2.1 ± 0.2 µM
SI (anti-leishmanial) [2]: 2.85
SI (anti-trypanosomal) [3]: 0.31
EC50 [3]: 18.7 ± 2.4 µM
EC50 [4]: 26.7 ± 3.6 µM
SI (anti-plasmodial) [4]: 0.22

O=C(/C=C/c1cccc([N+](=O)[O-])c1)c1cc2ccccc2oc1=O [Compound A7, 3-[(2E)-3-(3-nitrophenyl)prop-2-enoyl]-2H-chromen-2-one]
CC50 [1]: 112 ± 10.6 µM
Degree of cytotoxicity (U-937 cells): mildly cytotoxic (100 ≤ LC50 < 200 μM)
EC50 [2]: 64.7 ± 8.6 µM
SI (anti-leishmanial) [2]: 1.73
SI (anti-trypanosomal) [3]: 0.23
EC50 [3]: 496 ± 62 µM
EC50 [4]: 17.9 ± 1.7 µM

O=C(/C=C/c1ccccc1)c1cc2ccccc2oc1=O [Compound A1, 3-[(2E)-3-phenylprop-2-enoyl]-2H-chromen-2-one]
CC50 [1]: 6.7 ± 0.1 µM
Anti-leishmanial activity class [2]: highly active (Compounds with EC50 ≤ 25 μM were considered highly active)
EC50 [2]: 3.7 ± 0.5 µM
SI (anti-leishmanial) [2]: 1.82
SI (anti-trypanosomal) [3]: 0.15
EC50 [3]: 44.1 ± 4.2 µM
EC50 [4]: 25.7 ± 3.5 µM
SI (anti-plasmodial) [4]: 0.26

O=C(/C=C/c1cccc(Br)c1)c1cc2ccccc2oc1=O [Compound A10, 3-[(2E)-3-(3-bromophenyl)prop-2-enoyl]-2H-chromen-2-one]
CC50 [1]: 112 ± 8.2 µM
Degree of cytotoxicity (U-937 cells): mildly cytotoxic (100 ≤ LC50 < 200 μM)
Toxicity class (U-937 cells; class by United Nations 2009 scale): moderately toxic (from 50 to 200 μM moderately toxic)
EC50 [2]: 32.8 ± 3 µM
SI (anti-trypanosomal) [3]: 0.98
EC50 [3]: 114 ± 8.5 µM
EC50 [4]: 19.6 ± 1.7 µM

CCN(CC)CCCC(C)Nc1ccnc2cc(Cl)ccc12 (stereo not shown) [Chloroquine, reference compound]
CC50 [1]: 155 ± 5.2 µM
EC50 [4]: 3.3 ± 0.4 µM
SI (anti-plasmodial) [4]: 46.34

COc1ccc(/C=C/C(=O)c2cc3ccccc3oc2=O)cc1 [Compound A3, 3-[(2E)-3-(4-methoxyphenyl)prop-2-enoyl]-2H-chromen-2-one]
CC50 [1]: 11.4 ± 2.3 µM
EC50 [2]: > 6 µM
SI (anti-leishmanial) [2]: <1.89
SI (anti-trypanosomal) [3]: 0.03
EC50 [3]: 327 ± 62.4 µM
EC50 [4]: 38.7 ± 5.6 µM
SI (anti-plasmodial) [4]: 0.29

Cc1cccc(/C=C/C(=O)c2cc3ccccc3oc2=O)c1 [Compound A4, 3-[(2E)-3-(3-methylphenyl)prop-2-enoyl]-2H-chromen-2-one]
CC50 [1]: 5.7 ± 0.1 µM
Anti-leishmanial activity class [2]: highly active (Compounds with EC50 ≤ 25 μM were considered highly active)
EC50 [2]: 10.7 ± 5.7 µM
SI (anti-leishmanial) [2]: 0.53
SI (anti-trypanosomal) [3]: 0.11
EC50 [3]: 50 ± 5.3 µM
EC50 [4]: 35.3 ± 1.4 µM
SI (anti-plasmodial) [4]: 0.16

O=C(/C=C/c1ccc(Br)cc1)c1cc2ccccc2oc1=O [Compound A11, 3-[(2E)-3-(4-bromophenyl)prop-2-enoyl]-2H-chromen-2-one]
CC50 [1]: 32.1 ± 2.2 µM
EC50 [2]: 31.4 ± 4.2 µM
SI (anti-leishmanial) [2]: 1.02
SI (anti-trypanosomal) [3]: 0.72
EC50 [3]: 44.4 ± 3.5 µM
EC50 [4]: 20.9 ± 1.2 µM
SI (anti-plasmodial) [4]: 1.54

O=c1ccc2ccccc2o1 [Coumarin, reference compound]
CC50 [1]: 12.9 ± 0.5 µM
EC50 [2]: 64.4 ± 21.8 µM
SI (anti-leishmanial) [2]: 0.20
SI (anti-trypanosomal) [3]: <1.83
EC50 [3]: > 7 µM
EC50 [4]: 50.7 ± 5.7 µM
SI (anti-plasmodial) [4]: 0.25
